The results in this text go back to ChEMBL document CHEMBL4038305, “Benzoxaborole Antimalarial Agents. Part 5. Lead Optimization of Novel Amide Pyrazinyloxy Benzoxaboroles and Identification of a Preclinical Candidate” (J Med Chem, 2017).

pIC50: −log10 of the molar value.

In data set [1] the test system is Plasmodium berghei. Description: Antimalarial activity against Plasmodium berghei infected in Swiss Webster mouse assessed as mouse survival rate at 1.1 mg/kg administered once daily via oral gavage for 4 consecutive days beginning 1 hr after infection measured on day 5 post infection relative to control. Type of data set: functional. The essentials: (§1)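 Mice given an intraperitoneal injection of P. berghei-infected erythrocytes taken from a previously infected animal. Oral dosing once daily for 4 consecutive days, starting 1 h after infection. Vehicle: polyethylene glycol 300/propylene glycol/water (weight ratio 55/25/20). Percent survival recorded daily from day 4 to day 20. Chloroquine 30 mg/kg and vehicle-only groups served as controls.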

The subject of data set [2] is Plasmodium berghei. In words: Antimalarial activity against Plasmodium berghei infected in Swiss Webster mouse assessed as mouse survival rate at 1.1 mg/kg administered once daily via oral gavage for 4 consecutive days beginning 1 hr after infection measured on day 7 post infection relative to control. The class given is functional. Summed up: as §1
Data set [3] has as its system Plasmodium berghei. Description: Antimalarial activity against Plasmodium berghei infected in Swiss Webster mouse assessed as mouse survival rate at 11 mg/kg administered once daily via oral gavage for 4 consecutive days beginning 1 hr after infection measured on day 13 post infection relative to control. The class given is functional. Summed up:
as §1

The test system of data set [4] is Plasmodium berghei. Description: Antimalarial activity against Plasmodium berghei infected in Swiss Webster mouse assessed as mouse survival rate at 100 mg/kg administered once daily via oral gavage for 4 consecutive days beginning 1 hr after infection measured on day 17 post infection relative to control. The class given is functional. The essentials:
as §1

In data set [5] the test system is Plasmodium berghei. In words: Antimalarial activity against Plasmodium berghei infected in Swiss Webster mouse assessed as mouse survival rate at 100 mg/kg administered once daily via oral gavage for 4 consecutive days beginning 1 hr after infection measured on day 18 post infection relative to control. Type of data set: functional. The essentials: as §1
The test system of data set [6] is Plasmodium berghei. In words: Antimalarial activity against Plasmodium berghei infected in Swiss Webster mouse assessed as mouse survival rate at 3 mg/kg administered once daily via oral gavage for 4 consecutive days beginning 1 hr after infection measured on day 8 post infection relative to control. The class given is functional. The essentials:
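P. berghei-infected erythrocytes taken from a previously infected mouse were injected intraperitoneally. Oral dosing, once daily for 4 consecutive days, began 1 h after infection, in polyethylene glycol 300/propylene glycol/water (55/25/20 by weight). Chloroquine at 30 mg/kg was the positive control, with a vehicle-only group. Percent survival was recorded daily from day 4 to day 20.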

A short description of data set [7]: Volume of distribution at steady state in Sprague-Dawley rat at 5 mg/kg, iv by HPLC/MS analysis. The class given is ADME, organism-based. To be noted: in vivo, read-out: Vdss.
For data set [8], the system named is Plasmodium falciparum. Description: Antimalarial activity against Plasmodium falciparum D6 infected in human erythrocytes assessed as reduction in [3H]-hypoxanthine incorporation preincubated for 24 hrs followed by [3H]-hypoxanthine addition measured after 24 hrs by scintillation counting method. Type of data set: functional, cell-based.
Data set [9] relates to Plasmodium falciparum. Description: Antimalarial activity against intraerythrocytic stage of Plasmodium falciparum assessed as time required for maximal killing effect at 10 times IC50 preincubated for 24 hrs followed by [3H]-hypoxanthine addition measured after 24 hrs by scintillation counting method. Type of data set: functional. The essentials: (§2)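 In vitro P. falciparum parasite reduction ratio assay run at 10×, 30× and 100× IC50. Derived parameters: lag phase (time to maximal killing), PRR (parasites killed per life cycle) and PCT99.9% (time to clear 99.9% of the initial parasite population).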

The subject of data set [10] is Plasmodium falciparum. In words: Antimalarial activity against intraerythrocytic stage of Plasmodium falciparum assessed as time required for maximal killing effect at 100 times IC50 preincubated for 24 hrs followed by [3H]-hypoxanthine addition measured after 24 hrs by scintillation counting method. Type of data set: functional. The essentials:
as §2

Data set [11] relates to Plasmodium falciparum. In words: Antimalarial activity against intraerythrocytic stage of Plasmodium falciparum assessed as time required to clear 99.9% of initial parasite population at 30 times IC50 preincubated for 24 hrs followed by [3H]-hypoxanthine addition measured after 24 hrs by scintillation counting method. The class given is functional. Summed up: as §2
The subject of data set [12] is Salmonella typhimurium. Description: Genotoxicity in Salmonella typhimurium TA100 assessed as number of revertants per plate at 5 ug/plate in absence of rat liver S9 fraction by Ames test (reference value: 154 +/- 9). Type of data set: toxicity. To be noted: salmonella enterica subsp. enterica serovar typhimurium.
For data set [13], the system named is Salmonella typhimurium. In words: Genotoxicity in Salmonella typhimurium TA100 assessed as number of revertants per plate at 1500 ug/plate in absence of rat liver S9 fraction by Ames test (reference value: 154 +/- 9). The class given is toxicity. The following applies: salmonella enterica subsp. enterica serovar typhimurium. On the technique in general: The Ames test detects mutagens through reverse mutation in bacteria.

Data set [14] has as its system Salmonella typhimurium. In words: Genotoxicity in Salmonella typhimurium TA100 assessed as number of revertants per plate at 150 ug/plate in presence of rat liver S9 fraction by Ames test (reference value: 141 +/- 1). The class given is toxicity. To be noted: salmonella enterica subsp. enterica serovar typhimurium.
The test system of data set [15] is Salmonella typhimurium. Description: Genotoxicity in Salmonella typhimurium TA1535 assessed as number of revertants per plate at 1500 ug/plate in presence of rat liver S9 fraction by Ames test (reference value: 10). Type of data set: toxicity. To be noted: salmonella enterica subsp. enterica serovar typhimurium.
Data set [16] deals with Salmonella typhimurium. In words: Genotoxicity in Salmonella typhimurium TA1535 assessed as number of revertants per plate at 5000 ug/plate in presence of rat liver S9 fraction by Ames test (reference value: 10). To be noted: salmonella enterica subsp. enterica serovar typhimurium. The class given is toxicity.
Data set [17] has as its system Salmonella typhimurium. Description: Genotoxicity in Salmonella typhimurium TA1537 assessed as number of revertants per plate at 15 ug/plate in absence of rat liver S9 fraction by Ames test (reference value: 19 +/- 9). Type of data set: toxicity. To be noted: salmonella enterica subsp. enterica serovar typhimurium.
The subject of data set [18] is Salmonella typhimurium. Description: Genotoxicity in Salmonella typhimurium TA1537 assessed as number of revertants per plate at 1.5 ug/plate in presence of rat liver S9 fraction by Ames test (reference value: 11 +/- 4). The following applies: salmonella enterica subsp. enterica serovar typhimurium. Type of data set: toxicity.
Data set [19] relates to Escherichia coli. Description: Genotoxicity in Escherichia coli WP2uvrA assessed as number of revertants per plate at 150 ug/plate in absence of rat liver S9 fraction by Ames test (reference value: 45 +/- 9). Type of data set: toxicity.
The test system of data set [20] is Escherichia coli. In words: Genotoxicity in Escherichia coli WP2uvrA assessed as number of revertants per plate at 1.5 ug/plate in presence of rat liver S9 fraction by Ames test (reference value: 42 +/- 6). Type of data set: toxicity.
In data set [21] the test system is Escherichia coli. In words: Genotoxicity in Escherichia coli WP2uvrA assessed as number of revertants per plate at 50 ug/plate in presence of rat liver S9 fraction by Ames test (reference value: 42 +/- 6). Type of data set: toxicity.
Data set [22] relates to Escherichia coli. In words: Genotoxicity in Escherichia coli WP2uvrA assessed as number of revertants per plate at 150 ug/plate in presence of rat liver S9 fraction by Ames test (reference value: 42 +/- 6). The class given is toxicity.
The test system of data set [23] is Escherichia coli. Description: Genotoxicity in Escherichia coli WP2uvrA assessed as number of revertants per plate at 500 ug/plate in presence of rat liver S9 fraction by Ames test (reference value: 42 +/- 6). Type of data set: toxicity.
Data set [24] has as its system Lymphocyte. In words: Genotoxicity in human lymphocytes assessed as replication index at 160 ug/mL after 3 hrs in presence of rat liver S9 fraction by micronucleus assay relative to control. Type of data set: toxicity, cell-based. The following applies: s9, 3 h. Summed up:
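Human lymphocytes exposed for 3 h with or without rat liver S9, or 28 h without S9, with 1% DMSO as vehicle control. Replication index = (binucleated + 2 × multinucleated cells)/total cells. Cytotoxicity (%) = 100 − (RI treated/RI vehicle) × 100.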

Data set [25] concerns Lymphocyte. Description: Genotoxicity in human lymphocytes assessed as increase in frequency of micronucleated cells at 80 ug/mL after 3 hrs in absence of rat liver S9 fraction by micronucleus assay (reference value: 0.99%). The class given is toxicity, cell-based.
Data set [26] has as its system Lymphocyte. Description: Genotoxicity in human lymphocytes assessed as increase in frequency of micronucleated cells at 160 ug/mL after 28 hrs in absence of rat liver S9 fraction by micronucleus assay (reference value: 0.74%). The class given is toxicity, cell-based.
Data set [27] concerns Lymphocyte. In words: Genotoxicity in human lymphocytes assessed as increase in frequency of micronucleated cells at 355.15 ug/mL after 28 hrs in absence of rat liver S9 fraction by micronucleus assay (reference value: 0.74%). Type of data set: toxicity, cell-based.

Turning to `Cc1c(Oc2cnc(C(=O)N3CC(O)(C(C)C)C3)cn2)ccc2c1B(O)OC2`, the survival at 1.1 mg/kg in the data set with Plasmodium berghei [1] is 100%; in the data set on Plasmodium berghei [2], 0%. Further, in the data set with Plasmodium berghei [3], the survival at 11 mg/kg was determined as 20%. Moreover, the survival at 100 mg/kg amounted to 100% with Plasmodium berghei [4] and 80% with Plasmodium berghei [5].

Regarding `Cc1c(Oc2cnc(C(=O)NC(C)CO)cn2)ccc2c1B(O)OC2` (stereo not given), the survival at 3 mg/kg with Plasmodium berghei [6] stood at 0%.

As usually defined, the pIC50 is −log10 of the IC50, conventionally taken in molar units. As for `Cc1c(Oc2cnc(C(=O)N3CC(C)(O)C3)cn2)ccc2c1B(O)OC2`, the Vd in data set [7] amounted to 0.831 L/kg. Moreover, the survival at 100 mg/kg in the data set on Plasmodium berghei [4] turned out to be 0%. Moreover, in the data set with Plasmodium falciparum [8], the pIC50 was 7.21. The Time with Plasmodium falciparum [9] and in the data set with Plasmodium falciparum [10] was 0 h throughout. The T99.9% in the data set with Plasmodium falciparum [11] came to 30 h. Also, the Activity came out at 152 with Salmonella typhimurium [12]; 133 in the data set on Salmonella typhimurium [13]; 154 in the data set with Salmonella typhimurium [14]; 10 with Salmonella typhimurium [15]; 6 in the data set on Salmonella typhimurium [16]; 10 in the data set with Salmonella typhimurium [17]. Further, the Activity is 12 with Salmonella typhimurium [18]; 56 with Escherichia coli [19]; 39 in the data set on Escherichia coli [20]; 44 with Escherichia coli [21]; 53 in the data set with Escherichia coli [22]; 35 in the data set with Escherichia coli [23]. In addition, the Activity stood at 8% in the data set with Lymphocyte [24], 0.81% in the data set with Lymphocyte [25], 0.89% with Lymphocyte [26] and 0.95% in the data set with Lymphocyte [27].

For the molecule `Cc1c(Oc2cnc(C(=O)N3CC(O)(C(F)(F)F)C3)cn2)ccc2c1B(O)OC2`, the survival at 1.1 mg/kg with Plasmodium berghei [1] is 100%; in the data set with Plasmodium berghei [2], 0%.
